Measured values reported in ChEMBL document CHEMBL2311404, “Synthesis, antibacterial activity and docking of 14-membered 9-O-(3-arylalkyl) oxime 11,12-cyclic carbonate ketolides” (2013).
≈ marks a conversion by molar mass, not a printed value.

What was measured:
Type in all cases: functional
[1] = system: Staphylococcus epidermidis; experiment: Ratio of azithromycin MIC to compound MIC for methicillin-resistant, constitutive MLS-resistant Staphylococcus epidermidis E 2
Streptococcus pyogenes [2] = experiment: Antibacterial activity against constitutive MLS-resistant Streptococcus pyogenes A2 by broth microdilution method
Method in brief: (§1)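 Clinical isolates confirmed by 16S rDNA sequencing. MIC determined by broth microdilution following CLSI recommendations. Quality-control strains were S. aureus ATCC 29213 and S. pneumoniae ATCC 49619. Azithromycin and clarithromycin were run in parallel as reference agents.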

[3] = system: Staphylococcus epidermidis; experiment: Ratio of clarithromycin MIC to compound MIC for methicillin-resistant, constitutive MLS-resistant Staphylococcus epidermidis E 2
Streptococcus pyogenes [4] = experiment: Ratio of clarithromycin MIC to compound MIC for constitutive MLS-resistant Streptococcus pyogenes A2
Streptococcus pneumoniae [5] = experiment: Ratio of clarithromycin MIC to compound MIC for penicillin-resistant, constitutive MLS-resistant Streptococcus pneumoniae PU 11 expressing erm and mef genes
Streptococcus pneumoniae [6] = experiment: Antibacterial activity against penicillin-susceptible Streptococcus pneumoniae PU 09 expressing mef gene by broth microdilution method
Method in brief: (§2)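 MIC by broth microdilution following CLSI recommendations. Clinical isolates were identified by 16S rDNA sequencing and labeled by genotype and phenotype. S. aureus ATCC 29213 and S. pneumoniae ATCC 49619 served as control strains, with azithromycin and clarithromycin as reference agents.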

[7] = system: Staphylococcus haemolyticus; experiment: Ratio of clarithromycin MIC to compound MIC for methicillin-resistant, constitutive MLS-resistant, coagulase-deficient Staphylococcus haemolyticus PU 19 expressing ermA gene
[8] = system: Streptococcus dysgalactiae; experiment: Antibacterial activity against erythromycin-resistant Streptococcus dysgalactiae A1 expressing efflux pump by broth microdilution method; method in brief: as §1
Streptococcus pyogenes [9] = experiment: Antibacterial activity against erythromycin-susceptible Streptococcus pyogenes A3 by broth microdilution method; method in brief: as §2
[10] = system: Staphylococcus haemolyticus; experiment: Antibacterial activity against methicillin-resistant, constitutive MLS-resistant, coagulase-deficient Staphylococcus haemolyticus PU 19 expressing ermA gene by broth microdilution method; method in brief: as §1
Streptococcus pneumoniae [11] = experiment: Antibacterial activity against penicillin-susceptible, constitutive MLS-resistant Streptococcus pneumoniae PU 27 expressing erm gene by broth microdilution method; method in brief: as §1
Streptococcus pneumoniae [12] = experiment: Antibacterial activity against erythromycin-sensitive Streptococcus pneumoniae ATCC 49619 by broth microdilution method; method in brief: as §2
Streptococcus pyogenes [13] = experiment: Ratio of azithromycin MIC to compound MIC for constitutive MLS-resistant Streptococcus pyogenes A2
[14] = system: Staphylococcus epidermidis; experiment: Antibacterial activity against methicillin-resistant, constitutive MLS-resistant Staphylococcus epidermidis E 2 by broth microdilution method; method in brief: as §1
Staphylococcus hominis [15] = experiment: Ratio of clarithromycin MIC to compound MIC for methicillin-resistant, inducible MLS-resistant, coagulase-deficient Staphylococcus hominis E 3
Staphylococcus hominis [16] = experiment: Ratio of azithromycin MIC to compound MIC for methicillin-resistant, inducible MLS-resistant, coagulase-deficient Staphylococcus hominis E 3
[17] = system: Staphylococcus epidermidis; experiment: Ratio of azithromycin MIC to compound MIC for methicillin-susceptible, inducible MLS-resistant Staphylococcus epidermidis E 1
Staphylococcus aureus [18] = experiment: Antibacterial activity against methicillin-resistant, inducible MLS-resistant Staphylococcus aureus PU 32 expressing ermA gene by broth microdilution method; method in brief: as §1
[19] = system: Staphylococcus epidermidis; experiment: Ratio of clarithromycin MIC to compound MIC for methicillin-susceptible, inducible MLS-resistant Staphylococcus epidermidis E 1
[20] = system: Streptococcus dysgalactiae; experiment: Ratio of clarithromycin MIC to compound MIC for erythromycin-resistant Streptococcus dysgalactiae A1 expressing efflux pump
[21] = system: Staphylococcus haemolyticus; experiment: Ratio of azithromycin MIC to compound MIC for methicillin-resistant, constitutive MLS-resistant, coagulase-deficient Staphylococcus haemolyticus PU 19 expressing ermA gene
Streptococcus pneumoniae [22] = experiment: Ratio of clarithromycin MIC to compound MIC for penicillin-susceptible Streptococcus pneumoniae PU 09 expressing mef gene
Staphylococcus aureus [23] = experiment: Antibacterial activity against erythromycin-susceptible Staphylococcus aureus ATCC 29213 by broth microdilution method; method in brief: as §2
[24] = system: Staphylococcus epidermidis; experiment: Antibacterial activity against methicillin-susceptible, inducible MLS-resistant Staphylococcus epidermidis E 1 by broth microdilution method; method in brief: as §1
Streptococcus pneumoniae [25] = experiment: Ratio of azithromycin MIC to compound MIC for penicillin-resistant, constitutive MLS-resistant Streptococcus pneumoniae PU 11 expressing erm and mef genes
Streptococcus pneumoniae [26] = experiment: Antibacterial activity against penicillin-resistant, constitutive MLS-resistant Streptococcus pneumoniae PU 11 expressing erm and mef genes by broth microdilution method; method in brief: as §1
Staphylococcus hominis [27] = experiment: Antibacterial activity against methicillin-resistant, inducible MLS-resistant, coagulase-deficient Staphylococcus hominis E 3 by broth microdilution method; method in brief: as §1
Staphylococcus aureus [28] = experiment: Antibacterial activity against methicillin-resistant, constitutive MLS-resistant Staphylococcus aureus PU 20 expressing ermC gene by broth microdilution method; method in brief: as §1
Staphylococcus aureus [29] = experiment: Antibacterial activity against methicillin-sensitive, inducible MLS-resistant Staphylococcus aureus PU 64 expressing ermA gene by broth microdilution method; method in brief: as §1

| SMILES | MIC (Streptococcus pyogenes [2]) [µg/mL] | MIC (Streptococcus pneumoniae [6]) [µg/mL] | MIC [8] [µg/mL] | MIC (Streptococcus pyogenes [9]) [µg/mL] | MIC [10] [µg/mL] | MIC (Streptococcus pneumoniae [11]) [µg/mL] | MIC (Streptococcus pneumoniae [12]) [µg/mL] | MIC [14] [µg/mL] | MIC (Staphylococcus aureus [18]) [µg/mL] | MIC (Staphylococcus aureus [23]) [µg/mL] | MIC [24] [µg/mL] | MIC (Streptococcus pneumoniae [26]) [µg/mL] | MIC (Staphylococcus hominis [27]) [µg/mL] | also measured |
| --- | --- | --- | --- | --- | --- | --- | --- | --- | --- | --- | --- | --- | --- | --- |
| CC[C@H]1OC(=O)[C@H](C)C(=O)[C@H](C)[C@@H](O[C@@H]2O[C@H](C)C[C@H](N(C)C)[C@H]2O)[C@](C)(OC)C[C@@H](C)/C(=N\OCC#Cc2cncc3ccccc23)[C@H](C)[C@H]2OC(=O)O[C@@]21C | 16 (≈ 20.2 µM) | 0.032 (≈ 0.0403 µM) | 0.016 (≈ 0.0202 µM) | ≤ 0.008 | 32 (≈ 40.3 µM) | 0.064 (≈ 0.0806 µM) | ≤ 0.008 | 32 (≈ 40.3 µM) | 0.032 (≈ 0.0403 µM) | 0.016 (≈ 0.0202 µM) | 0.016 (≈ 0.0202 µM) | 16 (≈ 20.2 µM) | 0.064 (≈ 0.0806 µM) | Ratio [1]: >8; Ratio [3]: >8; Ratio (Streptococcus pyogenes [4]): >8; Ratio (Streptococcus pneumoniae [5]): >8; Ratio [7]: >8; Ratio (Streptococcus pyogenes [13]): >8; Ratio (Staphylococcus hominis [15]): >4000; Ratio (Staphylococcus hominis [16]): >4000; Ratio [17]: >16000; Ratio [19]: >16000; Ratio [20]: 500; Ratio [21]: >8; Ratio (Streptococcus pneumoniae [22]): 125; Ratio (Streptococcus pneumoniae [25]): >8 |
| CC[C@H]1OC(=O)[C@H](C)C(=O)[C@H](C)[C@@H](O[C@@H]2O[C@H](C)C[C@H](N(C)C)[C@H]2O)[C@](C)(OC)C[C@@H](C)/C(=N\OCCCc2cncc3ccccc23)[C@H](C)[C@H]2OC(=O)O[C@@]21C | 64 (≈ 80.2 µM) | 0.5 (≈ 0.627 µM) | 0.25 (≈ 0.313 µM) | 0.016 (≈ 0.0201 µM) | > 256 | 1 (≈ 1.25 µM) | 0.032 (≈ 0.0401 µM) | > 256 | 0.5 (≈ 0.627 µM) | 0.125 (≈ 0.157 µM) | 0.25 (≈ 0.313 µM) | 32 (≈ 40.1 µM) | 0.5 (≈ 0.627 µM) | MIC (Staphylococcus aureus [28]): > 256 µg/mL; MIC (Staphylococcus aureus [29]): 0.25 µg/mL (≈ 0.313 µM) |
